Drawing on ChEMBL document CHEMBL1146516, “Isolation and characterization of polybrominated diphenyl ethers as inhibitors of microtubule assembly from the marine sponge Phyllospongia dendyi collected at Palau” (J Nat Prod, 2004), this text covers Activity and IC50 for 11 compounds.

Active and inactive are the calls of the source. The rule behind the calls is not given here.

For one test, the species on record is Sus scrofa. Nature of the test: Inhibition of pig brain microtubule assembly at 100 uM. The essentials: (§1)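 Microtubule protein purified from fresh porcine brain by repeated polymerization/depolymerization cycles in 100 mM MES, 1 mM EGTA, 0.5 mM MgCl2, 1 mM GTP, 1 mM 2-mercaptoethanol, pH 6.5; 1.3 mg/mL protein; DMSO-dissolved sample (final DMSO <2%); assembly followed by turbidity at 400 nm, 37 °C.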

The next test has as its system Oocyte. The test is described as follows: Inhibition of 1-methyladenine-stimulated meiotic maturation in Asterina pectinifera immature oocytes assessed as germinal vesicle breakdown at 100 uM after 60 mins. It counts as functional, cell-based. Conditions: Patiria pectinifera. The essentials:
(§2)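 Immature oocytes from wild-caught Asterina pectinifera ovaries, 100 cells/mL; DMSO-dissolved sample added, held on ice 10 min, then 1-MeAde (1.25 µM, as added) added; incubated 20 °C for 60 min; germinal vesicle state scored under inverted microscope.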

Test [1] is described as follows: Inhibition of pig brain microtubule assembly. The arrangement: species or system Sus scrofa. The method, boiled down:
as §1

Test [2] can be described thus: Inhibition of 1-methyladenine-stimulated meiotic maturation in Asterina pectinifera immature oocytes assessed as germinal vesicle breakdown after 60 mins. It counts as functional, cell-based, Patiria pectinifera. Conditions: oocyte. The essentials:
as §2

Take `Oc1c(Br)cc(Br)cc1Oc1ccc(Br)cc1Br`: the result in the test filed under Sus scrofa and in the test with Oocyte was inactive.

For the compound `COc1c(Br)c(Br)cc(Br)c1Oc1cc(Br)cc(Br)c1O`, the outcome in the test filed under Sus scrofa and in the test with Oocyte was inactive.

Regarding `COc1cc(Br)cc(Br)c1Oc1cc(Br)cc(Br)c1OC`, the result in the test filed under Sus scrofa and in the test on Oocyte was inactive.

With `COc1cc(Br)cc(Br)c1Oc1c(Br)ccc(Br)c1O`, the result in the test filed under Sus scrofa and with Oocyte was inactive.

As for `Oc1cc(Br)c(Br)c(Br)c1Oc1c(Br)ccc(Br)c1O`, the IC50 in test [1] was 20.9 µM; in test [2] it was 4.2 µM.

On to `COc1cc(Br)c(Br)c(Br)c1Oc1cc(Br)cc(Br)c1OC`, for which the outcome in the test filed under Sus scrofa and in the test on Oocyte was inactive.

In the case of `COc1cc(Br)c(Br)c(Br)c1Oc1cc(Br)cc(Br)c1O`, the outcome in the test listed under Sus scrofa and in the test with Oocyte was inactive.

Consider `COc1c(Br)c(Br)c(Br)c(Br)c1Oc1cc(Br)cc(Br)c1O`, for which the result in the test filed under Sus scrofa and with Oocyte was inactive.

Regarding `Oc1c(Br)cc(Br)cc1Oc1c(O)c(Br)c(Br)c(Br)c1Br`, the IC50 came out at 29.6 µM in test [1] and 3.6 µM in test [2].

As to `Oc1c(Br)cc(Br)cc1Oc1c(Br)cc(Br)c(Br)c1O`, the figures for the IC50 in test [1] and in test [2] were 33.5 µM and 4.2 µM, respectively.

`COc1cc(Br)cc(Br)c1Oc1cc(Br)cc(Br)c1O`: the outcome in the test filed under Sus scrofa and in the test with Oocyte was inactive.
